This sample holds only a part of the variants without activity.
B1: tRNA (parent)
chain: GUUCCGUUGGCGUAAUGGUAACGCGUCUCCCUCCUAAGGAGAAGACUGCGGGUUCGAGUCCCGUACGGAACG

Variants of: B1
Assay: yeast fitness relative to wild type (ratio to wild type); higher = fitter; tRNA-Arg(CCU), competitive growth, 37 C, YPD
Summary of the method: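 Variants of the tRNA-Arg(CCU) gene were chemically synthesised with a 3% per-site mutation rate across 69 sites and placed at the native genomic locus in Saccharomyces cerevisiae. Six parallel replicates of the pooled strains were competed in YPD at 37°C for 24 hours, and gene amplicons from the start and end populations were read by 100-nucleotide paired-end sequencing. Darwinian fitness relative to wild type was derived from changes in genotype frequencies. Genotypes required ≥ 100 starting reads, and estimates < 0.5 were set to 0.5.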

Point of comparison: C5G A20G A36C, yeast fitness 0.52. Against it:
- C5G A15C C22A — higher, 0.627
- C5G A15C C29A C61G — lower, ≤ 0.5
- C5G A15C C46U U53G A57C — higher, 0.588
- C5G A15C G48C G68U — lower, ≤ 0.5
- C5G A15C U28A G41C U64G — lower, ≤ 0.5
- C5G A15G A36G A43G — higher, 0.593
- C5G A15G A36G A43G G56A — lower, ≤ 0.5
- C5G A15G A36G A45C G50U — lower, ≤ 0.5
- C5G A15G A42C — higher, 0.544
- C5G A15G C24G U32A C34G C66U — lower, ≤ 0.5
- C5G A15G C27G C30A — lower, ≤ 0.5
- C5G A15G C27G U28A U32A A45G C46U — higher, 0.573
- C5G A15G C66U — lower, ≤ 0.5
- C5G A15G U16A A20G U28A C30A C33A A36U — higher, 0.553
- C5G A15G U16A A20G U28A C30A C33A A36U A65U A69C — lower, ≤ 0.5
- C5G A15G U16A A20G U28A C30A C33A A36U A69C — higher, 0.578
- C5G A15G U16A A20G U28A C30A C33A A36U A69U — lower, ≤ 0.5
- C5G A15G U16A A20G U28A C30A C33A A36U A70U — lower, ≤ 0.5
- C5G A15G U16A A20G U28A C30A C33A A36U G50A C66U — lower, ≤ 0.5
- C5G A15G U16A A20G U28A C30A C33A A36U G63A A69C — lower, ≤ 0.5
- C5G A15G U28A A57C C66G — lower, ≤ 0.5
- C5G A15G U28C A45C — lower, ≤ 0.5
- C5G A15G U28C C30U A69U — lower, ≤ 0.5
- C5G A15U A40U G67C — lower, ≤ 0.5
- C5G A15U C24A — higher, 0.654
- C5G A15U C29G U59G — lower, ≤ 0.5
- C5G A15U C30A C31A C49U C66G — lower, ≤ 0.5
- C5G A15U C46U — higher, 0.594
- C5G A15U G41A G58A — lower, ≤ 0.5
- C5G A15U G41C C55A — lower, ≤ 0.5
- C5G A15U G44C G50A U54A — lower, ≤ 0.5
- C5G A15U G58A G67A — higher, 0.626
- C5G A20C C24U G68A — lower, ≤ 0.5
- C5G A20C C27A G39A C61G — lower, ≤ 0.5
- C5G A20C C29G — higher, 0.538
- C5G A20C C31A — higher, 0.55
- C5G A20C C31G A37U — higher, 0.617
- C5G A20C C34G — lower, ≤ 0.5
- C5G A20C G39C C62U G63C — lower, ≤ 0.5
- C5G A20C U28C C29A A36U A40U C49G — lower, ≤ 0.5
- C5G A20G — higher, 0.965
- C5G A20G A36C G50A G51A A69C — lower, ≤ 0.5
- C5G A20G A36C G63A — lower, ≤ 0.5
- C5G A20G A40G G44A C46G A65C — lower, ≤ 0.5
- C5G A20G A40G G44A C46G A70C — lower, ≤ 0.5
- C5G A20G A42G C66G — lower, ≤ 0.5
- C5G A20G A42U — higher, 0.66
- C5G A20G C22G C29G — lower, ≤ 0.5
- C5G A20G C22G C29G G63A — lower, ≤ 0.5
- C5G A20G C22G C29G G63C — lower, ≤ 0.5
- C5G A20G C22G C29G G63C A69U — higher, 0.527
- C5G A20G C30A C34G — lower, ≤ 0.5
- C5G A20G C31A — lower, ≤ 0.5
- C5G A20G C34A A40U — lower, ≤ 0.5
- C5G A20G U53A G67A — lower, ≤ 0.5
- C5G A20U A21G C22G U35A G44A C55U C60G U64A G67A — higher, 0.649
- C5G A20U A37G — lower, ≤ 0.5
- C5G A20U A70C — higher, 0.68
- C5G A20U C30U C62U — lower, ≤ 0.5
- C5G A20U C31G — lower, ≤ 0.5
- C5G A20U C46A A57U — lower, ≤ 0.5
- C5G A20U C46U — higher, 0.601
- C5G A20U C66U A69U — lower, ≤ 0.5
- C5G A20U G25A G41A C55G — lower, ≤ 0.5
- C5G A20U G25A G41A C55G U64G — higher, 0.534
- C5G A20U G41C — lower, ≤ 0.5
- C5G A20U G51C — lower, ≤ 0.5
- C5G A20U U28G — lower, ≤ 0.5
- C5G A20U U54A — lower, ≤ 0.5
- C5G A21C — higher, 0.636
- C5G A21C A45G — lower, 0.512
- C5G A21C A45U C46U — lower, ≤ 0.5
- C5G A21C A69C — lower, ≤ 0.5
- C5G A21C C24U C33U — lower, ≤ 0.5
- C5G A21C C29U C31G A43U A65U — lower, ≤ 0.5
- C5G A21C C33G — lower, ≤ 0.5
- C5G A21C C33U — higher, 0.535
- C5G A21C G39A — lower, ≤ 0.5
- C5G A21G A45U G56A — higher, 0.753
- C5G A21G C22U — higher, 0.689
- C5G A21G C27G C34G A43C C46G A70G — higher, 0.561
- C5G A21G C30U A40U — lower, ≤ 0.5

From the RNAGym collection of RNA variant scans (doi:10.1126/science.aae0568)
